Data: ChEMBL document CHEMBL3808283, “Biological Characterization and in Vivo Assessment of the Activity of a New Synthetic Macrocyclic Antifungal Compound” (J Med Chem, 2016)
Values after ≈ are worked out from the molar mass of the structure shown. Active and inactive are the calls of the source. No cut-off for these calls is given here.

What was measured:
Pichia kudriavzevii [1] = assay: Antifungal activity against Candida krusei ATCC 14243 measured at 48 hrs by broth dilution assay; assay type: functional; conditions: ATCC 14243, 48 h
How it was run: (§1)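 EUCAST broth microdilution, including the update for non-fermenting yeasts (Cryptococcus, Geotrichum), on clinical and reference yeast isolates. Incubated at 37 °C and read at 24, 48 and 72 h. MIC taken as the lowest concentration with no visible growth. For Cryptococcus and Geotrichum, MICs were read only once growth was visible in the control row.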

Candida parapsilosis [2] = assay: Antifungal activity against Candida parapsilosis 81E measured at 48 hrs by broth dilution assay; assay type: functional; conditions: Lodderomyces parapsilosis; how it was run: as §1
Candida albicans [3] = assay: Upregulation of PDR16 gene expression in Candida albicans SC5314 at 3 uM after 15 mins by microarray method relative to control; assay type: functional
How it was run: (§2)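 Log-phase C. albicans SC5314 in liquid YEPD exposed to 3 µM final for 15 or 45 min; untreated controls taken at the same time points. Three biological replicates. RNA extracted by glass-bead/phenol-chloroform method and integrity checked. One-color Cy3-labeled cRNA (600 ng) hybridized 17 h at 65 °C to 8 × 15K arrays. Expression expressed as fold change versus control.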

Candida parapsilosis [4] = assay: Antifungal activity against Candida parapsilosis 64E measured at 72 hrs by broth dilution assay; assay type: functional; conditions: Lodderomyces parapsilosis; how it was run: as §1
Candida albicans [5] = assay: Upregulation of orf19.4907 gene expression in Candida albicans SC5314 at 3 uM after 45 mins by microarray method relative to control; assay type: functional
How it was run: (§3)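 Log-phase cultures in liquid YEPD were exposed to 3 µM compound (final) for 15 or 45 min, with untreated controls sampled at the same times, in three biological replicates. Total RNA was extracted by glass-bead/phenol-chloroform disruption and integrity-checked. One-color Cy3-labelled cRNA (600 ng) was hybridized for 17 h at 65 °C to 8 × 15K arrays, and fold change was taken versus control.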

Candida albicans [6] = assay: Upregulation of orf19.1438 gene expression in Candida albicans SC5314 at 3 uM after 45 mins by microarray method relative to control; assay type: functional; how it was run: as §2
Candida parapsilosis [7] = assay: Antifungal activity against Candida parapsilosis 81E measured at 24 hrs by broth dilution assay; assay type: functional; conditions: Lodderomyces parapsilosis; how it was run: as §1
[8] = Chemical stability in RPMI-1640 buffer at 2 mM up to 72 hrs at 30 degC by LC-UV-MS analysis; conditions: 2000 µM
Magnusiomyces capitatus = assay: Antifungal activity against Geotrichum capitatum measured at 48 hrs by broth dilution assay; assay type: functional; how it was run: as §1
Candida albicans [9] = assay: Upregulation of TAC1 gene expression in Candida albicans SC5314 at 3 uM after 45 mins by microarray method relative to control; assay type: functional; how it was run: as §2
Candida albicans [10] = assay: Upregulation of orf19.7336 gene expression in Candida albicans SC5314 at 3 uM after 15 mins by microarray method relative to control; assay type: functional; how it was run: as §3
Candida tropicalis = assay: Ratio of MIC at 24 hrs to MIC at 48 hrs for Candida tropicalis 86E; assay type: functional
How it was run: (§4)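 MICs by EUCAST broth microdilution, with the update for non-fermenting yeasts, incubated at 37 °C. Read at 24, 48 and 72 h as the lowest concentration preventing visible growth.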

Candida albicans [11] = assay: Antifungal activity against azole-resistant Candida albicans isolate DSY296 in immunocompetent Balb/c mouse candidiasis model assessed as reduction in CFU count in kidney at 40 mg/kg/day, ip regime measured on day 7 post infection; assay type: functional, organism-based
How it was run: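 Immunocompetent BALB/c mice, 10 per strain group, received 7 × 10^4 CFU of C. albicans in 200 µL saline via the lateral vein. Drug was given i.p. daily at 40 mg/kg/day as a 0.1 mg/mL solution in DMSO/PEG 400 (2:1), 100 µL per dose. On day 7, spleen and kidneys were weighed, homogenized, and plated on YPD agar (2 days, 30 °C) for CFU/g. Analysis used Wilcoxon rank-sum, P<0.05.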

Pichia kudriavzevii [12] = assay: Antifungal activity against Candida krusei 193T measured at 48 hrs by broth dilution assay; assay type: functional; how it was run: as §1
Candida albicans [13] = assay: Upregulation of LCB4 gene expression in Candida albicans SC5314 at 3 uM after 15 mins by microarray method relative to control; assay type: functional; how it was run: as §2
Candida parapsilosis [14] = assay: Ratio of MIC at 24 hrs to MIC at 48 hrs for Candida parapsilosis 64E; assay type: functional; how it was run: as §4
Candida albicans [15] = assay: Upregulation of orf19.4907 gene expression in Candida albicans SC5314 at 3 uM after 15 mins by microarray method relative to control; assay type: functional; how it was run: as §3
Candida parapsilosis [16] = assay: Fungistatic activity against Candida parapsilosis 81E at 20 uM after 24 to 48 hrs by time kill assay; assay type: functional, organism-based
How it was run: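 EUCAST broth microdilution at 37 °C. From wells at MIC, 2×, 4× and 8× MIC, 10 µL aliquots were taken, serially 10-fold diluted in saline and plated on Sabouraud dextrose agar. Plates were incubated at 37 °C for 24/48 h, and 48 h for Cryptococcus and Geotrichum. Done in duplicate, detection limit 10 CFU/mL. A drop of at least 3 Log10 CFU/mL from the initial inoculum in 24 h counts as fungicidal; a smaller drop counts as fungistatic.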

Candida albicans [17] = assay: Upregulation of orf19.1438 gene expression in Candida albicans SC5314 at 3 uM after 15 mins by microarray method relative to control; assay type: functional; how it was run: as §2
Cryptococcus neoformans = assay: Antifungal activity against Cryptococcus neoformans measured at 72 hrs by broth dilution assay; assay type: functional; how it was run: as §1
Candida albicans [18] = assay: Upregulation of orf19.4531 gene expression in Candida albicans SC5314 at 3 uM after 15 mins by microarray method relative to control; assay type: functional; how it was run: as §3
Candida albicans [19] = assay: Upregulation of ERG2 gene expression in Candida albicans SC5314 at 3 uM after 15 mins by microarray method relative to control; assay type: functional; how it was run: as §2
Candida albicans [20] = assay: Antifungal activity against Candida albicans isolate DSY654 harboring CDR1/2 deletion mutant at 10 uM by serial dilution assay; assay type: functional, organism-based
How it was run: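 Spot dilution assay: C. albicans cells 10-fold serially diluted from 2 × 10^7 cells/mL, with 5 µL of each dilution spotted onto YEPD agar plates containing the drug.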

Nakaseomyces glabratus [21] = assay: Antifungal activity against Candida glabrata 70 measured at 48 hrs by broth dilution assay; assay type: functional; conditions: Nakaseomyces glabratus, 70, 48 h; how it was run: as §1
[22] = Antifungal activity against Geotrichum silvicola up to 96 hrs by broth dilution assay; assay type: functional
Nakaseomyces glabratus [23] = assay: Antifungal activity against Candida glabrata 70 measured at 72 hrs by broth dilution assay; assay type: functional; conditions: Nakaseomyces glabratus, 70, 72 h; how it was run: as §1
Candida albicans [24] = assay: Antifungal activity against Candida albicans ATCC 60193 measured at 72 hrs by broth dilution assay; assay type: functional; conditions: ATCC 60193, 72 h; how it was run: as §1
Candida albicans [25] = assay: Antifungal activity against Candida albicans ATCC 60193 measured at 24 hrs by broth dilution assay; assay type: functional; conditions: ATCC 60193, 24 h; how it was run: as §1
Pichia kudriavzevii [26] = assay: Antifungal activity against Candida krusei 193T measured at 72 hrs by broth dilution assay; assay type: functional; how it was run: as §1
[27] = Antifungal activity against Geotrichum silvicola measured at 48 hrs by broth dilution assay; assay type: functional; how it was run: as §1
Candida albicans [28] = assay: Antifungal activity against Candida albicans 53T measured at 24 hrs by broth dilution assay; assay type: functional; how it was run: as §1
Candida albicans [29] = assay: Upregulation of LCB4 gene expression in Candida albicans SC5314 at 3 uM after 45 mins by microarray method relative to control; assay type: functional; how it was run: as §2
Candida albicans [30] = assay: Upregulation of orf19.1887 gene expression in Candida albicans SC5314 at 3 uM after 15 mins by microarray method relative to control; assay type: functional; how it was run: as §3

## C/C=C/CNC(=N)NCCCCCCCCN1CCCCCCCCNC(=N)NC1=O
Pichia kudriavzevii [1]
  MIC: 80 µM (≈ 34.9 µg/mL)
Candida parapsilosis [2]
  MIC: 40 µM (≈ 17.4 µg/mL)
Candida albicans [3]
  fold change (FC): 4.43
Candida parapsilosis [4]
  MIC: 40 µM (≈ 17.4 µg/mL)
Candida albicans [5]
  fold change (FC): 5.3
Candida albicans [6]
  fold change (FC): 17.28
Candida parapsilosis [7]
  MIC: 20 µM (≈ 8.71 µg/mL)
[8]
  Stability: Stable
Magnusiomyces capitatus
  MIC: 10 µM (≈ 4.36 µg/mL)
Candida albicans [9]
  fold change (FC): 3.38
Candida albicans [10]
  fold change (FC): 2.8
Candida tropicalis
  Ratio: 2
Candida albicans [11]
  Activity: Active
Pichia kudriavzevii [12]
  MIC: 80 µM (≈ 34.9 µg/mL)
Candida albicans [13]
  fold change (FC): 2.04
Candida parapsilosis [14]
  Ratio: 2
Candida albicans [15]
  fold change (FC): 3.9
Candida parapsilosis [16]
  Activity: Active
Candida albicans [17]
  fold change (FC): 6.13
Cryptococcus neoformans
  MIC: 20 µM (≈ 8.71 µg/mL)
Candida albicans [18]
  fold change (FC): 17.22
Candida albicans [19]
  fold change (FC): 2.61
Candida albicans [20]
  Activity: inactive
Nakaseomyces glabratus [21]
  MIC: > 80 µM
[22]
  Activity: Active
Nakaseomyces glabratus [23]
  MIC: > 80 µM
Candida albicans [24]
  MIC: 5 µM (≈ 2.18 µg/mL)
Candida albicans [25]
  MIC: 5 µM (≈ 2.18 µg/mL)
Pichia kudriavzevii [26]
  MIC: 80 µM (≈ 34.9 µg/mL)
[27]
  MIC: 10 µM (≈ 4.36 µg/mL)
Candida albicans [28]
  MIC: 5 µM (≈ 2.18 µg/mL)
Candida albicans [29]
  fold change (FC): 3.69
Candida albicans [30]
  fold change (FC): 2.19
